Measured values taken from article PMC5161665 (Nature, 2016).
Peptide text beside a SMILES is read from it. * marks the point of attachment. Cbz = O=C(OCc1ccccc1)*

How the values were obtained:
T. cruzi epimastigotes = assay: microbe, parasite or virus in culture; type: cell-based, Trypanosoma cruzi; details: for inhibition of T. cruzi epimastigote proliferation, potency: wild type epimastigotes
T. brucei (GVR35-VSL2) = assay: Mouse model of stage II HAT; type: in vivo, Trypanosoma brucei; details: single ip dose 40 mg/kg
[1] = biological target: T1, PSMB4^I29M T. cruzi proteasome (Trypanosoma cruzi, UniProt Q4CU77+Q4D8U7, I29M); assay: Proteasome proteolytic activities, PSMB4^I29M T. cruzi proteasome; type: biochemical; details: mean ± s.e.m., n=3
T1 sequence (Q4CU77 1-206 I29M): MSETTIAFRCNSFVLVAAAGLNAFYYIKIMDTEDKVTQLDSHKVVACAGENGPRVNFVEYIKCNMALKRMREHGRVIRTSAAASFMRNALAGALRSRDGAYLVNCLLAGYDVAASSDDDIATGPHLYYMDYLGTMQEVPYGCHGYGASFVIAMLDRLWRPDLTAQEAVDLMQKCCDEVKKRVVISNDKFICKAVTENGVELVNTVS
T1 sequence (Q4D8U7 111-311): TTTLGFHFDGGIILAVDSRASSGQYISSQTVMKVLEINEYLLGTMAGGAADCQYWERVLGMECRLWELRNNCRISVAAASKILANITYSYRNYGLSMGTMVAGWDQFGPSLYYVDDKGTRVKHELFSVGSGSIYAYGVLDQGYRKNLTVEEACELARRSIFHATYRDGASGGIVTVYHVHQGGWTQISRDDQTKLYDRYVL

[2] = system: ubiquitylated proteins in T. cruzi epimastigotes; assay: Accumulation of ubiquitylated proteins in T. cruzi epimastigotes; type: cell-based; details: Trypanosoma cruzi, read-out: ubiquitylation EC50, T. cruzi epimastigotes
How it was run: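 T. cruzi epimastigotes were seeded at 1 × 10^7 cells/well in LIT medium and exposed to DMSO (0.2%) or a range of test compound concentrations for 2–12 h at 27 °C. Cells were pelleted, washed twice in PBS, and lysed for 20 min on ice in Tris pH 7.4/NaCl/1% CHAPS buffer with protease inhibitors and N-ethylmaleimide. Lysates were cleared at 21,000 g, 30 min, 4 °C.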

| SMILES | inhibition of T. cruzi epimastigote proliferation, potency (T. cruzi epimastigotes) | parasite clearance / recrudescence (T. brucei (GVR35-VSL2)) | parasites in the brain (T. brucei (GVR35-VSL2); ex vivo brain imaging) | IC50 ([1]; IC50 caspase, caspase-like activity) | IC50 ([1]; IC50 chymotrypsin, chymotrypsin-like activity) | IC50 ([1]; IC50 trypsin, trypsin-like activity) | EC50 [2] | EC50 (T. cruzi epimastigotes; Trypanosoma cruzi, read-out: growth inhibition EC50 on T. cruzi epimastigotes) |
| --- | --- | --- | --- | --- | --- | --- | --- | --- |
| CC(C)C[C@@H](C=O)NC(=O)[C@H](CC(C)C)NC(=O)[C@H](CC(C)C)NC(=O)OCc1ccccc1 [MG132] (Cbz-Leu-Leu-Leu-aldehyde) | sub-micromolar potency |  |  |  |  |  |  |  |
| CC(=O)NCC(=O)O.CC(=O)NCC(=O)O.N=C(N)c1ccc(N=NNc2ccc(C(=N)N)cc2)cc1 [diminazene aceturate] |  | did not prevent parasite recrudescence 21 days later | parasites were clearly detected in the brains |  |  |  |  |  |
| CC(C)C[C@H](NC(=O)[C@H](Cc1ccccc1)NC(=O)c1cnccn1)B(O)O [bortezomib] | sub-micromolar potency |  |  | 540 ± 12 nM | 260 ± 40 nM | 1600 ± 58 nM | 62 nM | 160 nM |
